Reference: ChEMBL document CHEMBL3588830, “Indole Alkaloids from Chaetomium globosum” (J Nat Prod, 2015)
Active and inactive are the calls of the source. The rule behind the calls is not given here.

Key:
Bacillus subtilis = experiment: Antimicrobial activity against Bacillus subtilis 1.079 assessed as inhibition of microbial growth incubated at 37 degC for 24 hrs; assay type: functional; conditions: Bacillus subtilis, 1.079, 24 h
Procedure, shortened: (§1)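 MIC by tube broth dilution in MHB. Samples were dissolved in DMSO, with final DMSO no more than 5% (v/v). Final dilutions ran from 50 to 0.19 μg/mL, with final bacteria at 1 × 10^8 CFU/mL. Tubes were incubated at 37 °C for 24 h. MIC was taken as the lowest concentration inhibiting visible growth.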

Escherichia coli = experiment: Antimicrobial activity against Escherichia coli 1.044 assessed as inhibition of microbial growth incubated at 37 degC for 24 hrs; assay type: functional; conditions: Escherichia coli, 1.044, 24 h; procedure, shortened: as §1
[1] = Antioxidative activity assessed as DPPH radical scavenging activity at 89.9 uM; assay type: physicochemical
[2] = Antioxidative activity assessed as superoxide anion radical scavenging activity at 88.3 uM; assay type: physicochemical
[3] = Antioxidative activity assessed as ABTS cation radical scavenging activity at 103.7 uM; assay type: physicochemical
Candida albicans [4] = experiment: Antimicrobial activity against Candida albicans assessed as inhibition of microbial growth up to 200 ug/mL incubated at 31 degC for 72 hrs; assay type: functional, organism-based
Procedure, shortened: (§2)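 Oxford cup diffusion assay on agar plates of potato extract 20% (w/v, boiled 20 min), dextrose 20.0 g/L and agar 17 g/L, seeded with the fungal strain. Plates incubated at 31 °C for 72 h.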

Fusarium graminearum [5] = experiment: Antimicrobial activity against Fusarium graminearum assessed as inhibition of microbial growth up to 200 ug/mL incubated at 31 degC for 72 hrs; assay type: functional, organism-based; procedure, shortened: as §2
[6] = system: Fusarium oxysporum f. sp. vasinfectum; experiment: Antimicrobial activity against Fusarium vasinfectum assessed as inhibition of microbial growth up to 200 ug/mL incubated at 31 degC for 72 hrs; assay type: functional, organism-based; procedure, shortened: as §2
Saccharomyces cerevisiae [7] = experiment: Antimicrobial activity against Saccharomyces cerevisiae assessed as inhibition of microbial growth up to 200 ug/mL incubated at 31 degC for 72 hrs; assay type: functional, organism-based; procedure, shortened: as §2
Aspergillus niger [8] = experiment: Antimicrobial activity against Aspergillus niger assessed as inhibition of microbial growth incubated up to 200 ug/mL at 31 degC for 72 hrs; assay type: functional, organism-based; procedure, shortened: as §2
[9] = Antioxidative activity assessed as DPPH radical scavenging activity at 93.9 uM; assay type: physicochemical
[10] = Antioxidative activity assessed as superoxide anion radical scavenging activity at 90.9 uM; assay type: physicochemical
[11] = Antioxidative activity assessed as ABTS cation radical scavenging activity at 108.3 uM; assay type: physicochemical
[12] = Antioxidative activity assessed as DPPH radical scavenging activity; assay type: physicochemical
[13] = Antioxidative activity assessed as ABTS cation radical scavenging activity; assay type: physicochemical
[14] = Antioxidative activity assessed as superoxide anion radical scavenging activity; assay type: physicochemical
Candida albicans [15] = experiment: Antimicrobial activity against Candida albicans assessed as inhibition of microbial growth up to 100 ug/mL incubated at 31 degC for 72 hrs; assay type: functional, organism-based
Procedure, shortened: (§3)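 Oxford cup diffusion on agar plates of potato extract 20% (w/v, boiled 20 min), dextrose 20.0 g/L and agar 17 g/L, inoculated with the test fungus. Plates were incubated at 31 °C for 72 h.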

Fusarium graminearum [16] = experiment: Antimicrobial activity against Fusarium graminearum assessed as inhibition of microbial growth up to 100 ug/mL incubated at 31 degC for 72 hrs; assay type: functional, organism-based; procedure, shortened: as §2
[17] = system: Fusarium oxysporum f. sp. vasinfectum; experiment: Antimicrobial activity against Fusarium vasinfectum assessed as inhibition of microbial growth up to 100 ug/mL incubated at 31 degC for 72 hrs; assay type: functional, organism-based; procedure, shortened: as §3
Saccharomyces cerevisiae [18] = experiment: Antimicrobial activity against Saccharomyces cerevisiae assessed as inhibition of microbial growth up to 100 ug/mL incubated at 31 degC for 72 hrs; assay type: functional, organism-based; procedure, shortened: as §3
Aspergillus niger [19] = experiment: Antimicrobial activity against Aspergillus niger assessed as inhibition of microbial growth incubated up to 100 ug/mL at 31 degC for 72 hrs; assay type: functional, organism-based; procedure, shortened: as §3
[20] = Antioxidative activity assessed as superoxide anion radical scavenging activity at 61.3 uM; assay type: physicochemical

With `CN1C(=O)[C@]2(Cc3cn([C@]45C[C@@]67SSS[C@@](CO)(C(=O)N6[C@H]4Nc4ccccc45)N(C)C7=O)c4ccccc34)SS[C@@]1(CO)C(=O)N2C` [CHETOSEMINUDIN A] the MIC (Bacillus subtilis) was 0.78 µg/mL, the MIC (Escherichia coli) was over 50 µg/mL and the “inhibition (INH)” value [1] was under 10%. The “inhibition (INH)” value [2] was 51.5% and the “inhibition (INH)” value [3] was under 20%.

In the case of `CN1C(=O)[C@]2(Cc3cn([C@]45C[C@@]67SS[C@@](CO)(C(=O)N6[C@H]4Nc4ccccc45)N(C)C7=O)c4ccccc34)SS[C@@]1(CO)C(=O)N2C` [CHETOMIN], the MIC (Bacillus subtilis) is reported as 0.78 µg/mL, the MIC (Escherichia coli) is reported as over 50 µg/mL and the “growth inhibition (GI)” value (Candida albicans [4]) is reported as “inactive”. The “growth inhibition (GI)” value (Fusarium graminearum [5]) was “inactive”, the “growth inhibition (GI)” value [6] was “inactive” and the “growth inhibition (GI)” value (Saccharomyces cerevisiae [7]) was “inactive”. The “growth inhibition (GI)” value (Aspergillus niger [8]) was “inactive”, the “inhibition (INH)” value [9] was under 10% and the “inhibition (INH)” value [10] was 18.1%. For the same molecule, the “inhibition (INH)” value [11] was under 20%.

With `COc1cccc(OC)c1C(=O)N[C@@H]1C(=O)N2[C@@H]1SC(C)(C)[C@@H]2C(=O)O` [METHICILLIN] the MIC (Bacillus subtilis) was 0.78 µg/mL.

With `O=C1O[C@H]([C@@H](O)CO)C(O)=C1O` [ASCORBIC ACID] the IC50 [12] was 0.02 µM and the IC50 [13] was 0.01 µM.

For `CN1C(=O)C2=CC3(n4cc(C[C@@]56SSSS[C@@](CO)(C(=O)N5C)N(C)C6=O)c5ccccc54)c4ccccc4N[C@@H]3N2C(=O)C1CO` (some centres undefined), the MIC (Bacillus subtilis) was 25 µg/mL, the MIC (Escherichia coli) was over 50 µg/mL and the “inhibition (INH)” value [9] was under 10%. For the same molecule, the “inhibition (INH)” value [10] was 14.8% and the “inhibition (INH)” value [11] was under 20%.

In the case of `O=c1cc(-c2ccc(O)c(O)c2)oc2cc(O)cc(O)c12` [LUTEOLIN], the IC50 [14] is reported as 22.3 µM.

In the case of `CC(C)=CCc1ccc2[nH]cc(C3=C(O)C(=O)C(O)(c4c[nH]c5ccc(CC=C(C)C)cc45)C(=O)C3=O)c2c1` (centres undefined), the MIC (Bacillus subtilis) is reported as 50 µg/mL, the MIC (Escherichia coli) is reported as over 50 µg/mL and the “growth inhibition (GI)” value (Candida albicans [15]) is reported as “inactive”. For the same molecule, the “growth inhibition (GI)” value (Fusarium graminearum [16]) was “inactive”, the “growth inhibition (GI)” value [17] was “inactive” and the “growth inhibition (GI)” value (Saccharomyces cerevisiae [18]) was “inactive”. The “growth inhibition (GI)” value (Aspergillus niger [19]) was “inactive”, the IC50 [12] was 144 µM and the IC50 [13] was 45.2 µM. For the same molecule, the “inhibition (INH)” value [20] was 30.4%.
